Results published in ChEMBL document CHEMBL1158524, “Synthesis and SAR of novel imidazoles as potent and selective cannabinoid CB2 receptor antagonists with high binding efficiencies” (Bioorg Med Chem Lett, 2010).

These compounds were tested against T1, Cannabinoid receptor 2 (Homo sapiens, UniProt P34972) (assay: Displacement of [3H]CP-55940 from human CB2 receptor expressed in CHO cells). Conditions: not given.
Format: cell-based
Summary of the method: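 CHO cells stably transfected with human CB2 receptor. Values are the mean of at least three independent experiments.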

T1 sequence (P34972 whole entry): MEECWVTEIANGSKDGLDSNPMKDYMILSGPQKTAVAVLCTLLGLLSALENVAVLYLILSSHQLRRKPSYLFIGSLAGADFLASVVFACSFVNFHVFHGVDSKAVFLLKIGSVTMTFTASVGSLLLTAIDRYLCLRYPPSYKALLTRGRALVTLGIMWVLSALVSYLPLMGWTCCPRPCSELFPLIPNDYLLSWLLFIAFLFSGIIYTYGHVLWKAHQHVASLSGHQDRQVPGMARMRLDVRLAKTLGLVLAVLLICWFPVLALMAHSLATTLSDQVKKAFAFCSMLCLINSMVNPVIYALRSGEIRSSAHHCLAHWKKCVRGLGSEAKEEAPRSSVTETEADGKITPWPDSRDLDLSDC

Structure (SMILES) | Ki
Cc1nc(C(=O)NCc2ccccc2C(F)(F)F)c(C)n1-c1ccccc1 | 3.5 nM
O=C(NC12CC3CC(CC(C3)C1)C2)c1nc(Cl)n(-c2ccccc2)c1Cl | 50 nM
CCc1c(C(=O)NC23CC4CC(CC(C4)C2)C3)nc(C)n1-c1ccccc1 | 1.03 nM
Cc1nc(C(=O)NC23CC4CC(CC(C4)C2)C3)c(Cl)n1-c1ccccc1 | 23.8 nM
Cc1nc(C(=O)NC23CC4CC(CC(C4)C2)C3)c(C)n1C1CCCCC1 | 20 nM
Cc1nc(C(=O)NC[C@H]2C[C@@H]3C[C@H](C2)C3(C)C)c(C)n1-c1ccccc1 | 20 nM
CCc1nc(C(=O)NC23CC4CC(CC(C4)C2)C3)c(C)n1-c1ccccc1 | 1.6 nM
CCc1nc(C(=O)NC23CC4CC(CC(C4)C2)C3)cn1-c1ccccc1 | 12.7 nM
CSc1c(C(=O)NC23CC4CC(CC(C4)C2)C3)nc(C)n1-c1ccccc1 | 10 nM
Cc1nc(C(=O)NC23CC4CC(CC(C4)C2)C3)c(C)n1-c1ccccc1 | 2.7 nM
CCCCc1c(C(=O)NC23CC4CC(CC(C4)C2)C3)nc(C)n1-c1ccccc1 | 9.8 nM
Cc1nc(C(=O)NC23CC4CC(CC(C4)C2)C3)c(Br)n1-c1ccccc1 | 8.4 nM
Cc1nc(C(=O)NC2C3CC4CC(C3)CC2C4)c(C)n1-c1ccccc1 (stereo not drawn) | 13.8 nM
Cc1c(C(=O)NC[C@H]2C[C@@H]3C[C@H](C2)C3(C)C)ncn1-c1ccccc1 | 175 nM
Cc1nc(C(=O)NC2C3CC4CC(C3)C2C4)c(C)n1-c1ccccc1 (stereo not drawn) | 9.7 nM
C[C@H](NS(C)(=O)=O)c1ccc(S(=O)(=O)c2ccc(Cl)cc2S(=O)(=O)c2ccccc2F)cc1 | 0.8 nM

The compounds below were run against Cannabinoid receptor 1 (Homo sapiens, UniProt P21554) (assay: Displacement of [3H]CP-55940 from human CB1 receptor expressed in CHO cells). Conditions: not given.
Format: cell-based
Summary of the method: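 CHO cells stably transfected with human CB1 receptor. Values are the mean of at least three independent experiments.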

Chain of Cannabinoid receptor 1 (P21554 whole entry): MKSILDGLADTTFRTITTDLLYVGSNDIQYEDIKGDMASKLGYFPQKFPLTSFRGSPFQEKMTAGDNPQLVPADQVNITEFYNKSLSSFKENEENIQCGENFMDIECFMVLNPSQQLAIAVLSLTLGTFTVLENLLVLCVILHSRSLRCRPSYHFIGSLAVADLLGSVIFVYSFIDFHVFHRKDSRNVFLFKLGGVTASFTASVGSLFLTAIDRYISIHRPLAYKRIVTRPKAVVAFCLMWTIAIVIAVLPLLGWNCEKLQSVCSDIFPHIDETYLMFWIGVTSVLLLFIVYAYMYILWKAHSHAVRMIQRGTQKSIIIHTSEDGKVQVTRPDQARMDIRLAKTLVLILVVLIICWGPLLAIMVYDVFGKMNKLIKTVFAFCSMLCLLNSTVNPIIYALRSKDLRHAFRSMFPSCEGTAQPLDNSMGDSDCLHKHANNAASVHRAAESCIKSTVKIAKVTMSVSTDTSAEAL

Structure (SMILES) | Ki
Cc1nc(C(=O)NCc2ccccc2C(F)(F)F)c(C)n1-c1ccccc1 | 1420 nM
O=C(NC12CC3CC(CC(C3)C1)C2)c1nc(Cl)n(-c2ccccc2)c1Cl | > 1000 nM
CCc1c(C(=O)NC23CC4CC(CC(C4)C2)C3)nc(C)n1-c1ccccc1 | > 10000 nM
CCCCCOc1c(OC)ccc2cc(C(=O)NCc3ccc4c(c3)OCO4)c(=O)[nH]c12 | 3920 nM
Cc1nc(C(=O)NC23CC4CC(CC(C4)C2)C3)c(Cl)n1-c1ccccc1 | > 10000 nM
Cc1nc(C(=O)NC23CC4CC(CC(C4)C2)C3)c(C)n1C1CCCCC1 | > 10000 nM
Cc1nc(C(=O)NC[C@H]2C[C@@H]3C[C@H](C2)C3(C)C)c(C)n1-c1ccccc1 | 3990 nM
CCc1nc(C(=O)NC23CC4CC(CC(C4)C2)C3)c(C)n1-c1ccccc1 | 4150 nM
CCc1nc(C(=O)NC23CC4CC(CC(C4)C2)C3)cn1-c1ccccc1 | > 1000 nM
CSc1c(C(=O)NC23CC4CC(CC(C4)C2)C3)nc(C)n1-c1ccccc1 | > 10000 nM
Cc1nc(C(=O)NC23CC4CC(CC(C4)C2)C3)c(C)n1-c1ccccc1 | 4890 nM
CCCCc1c(C(=O)NC23CC4CC(CC(C4)C2)C3)nc(C)n1-c1ccccc1 | 2000 nM
Cc1nc(C(=O)NC23CC4CC(CC(C4)C2)C3)c(Br)n1-c1ccccc1 | > 10000 nM
Cc1nc(C(=O)NC2C3CC4CC(C3)CC2C4)c(C)n1-c1ccccc1 (stereo not drawn) | 3010 nM
Cc1c(C(=O)NC[C@H]2C[C@@H]3C[C@H](C2)C3(C)C)ncn1-c1ccccc1 | > 10000 nM
Cc1nc(C(=O)NC2C3CC4CC(C3)C2C4)c(C)n1-c1ccccc1 (stereo not drawn) | 5440 nM
C[C@H](NS(C)(=O)=O)c1ccc(S(=O)(=O)c2ccc(Cl)cc2S(=O)(=O)c2ccccc2F)cc1 | 3540 nM

Organism: Homo sapiens
Assay: Selectivity ratio of Ki for human CB1 to Ki for human CB2
Conditions: not given

Structure (SMILES) | Ratio
Cc1nc(C(=O)NCc2ccccc2C(F)(F)F)c(C)n1-c1ccccc1 | 406
O=C(NC12CC3CC(CC(C3)C1)C2)c1nc(Cl)n(-c2ccccc2)c1Cl | > 20
CCc1c(C(=O)NC23CC4CC(CC(C4)C2)C3)nc(C)n1-c1ccccc1 | > 9710
Cc1nc(C(=O)NC23CC4CC(CC(C4)C2)C3)c(Cl)n1-c1ccccc1 | > 420
Cc1nc(C(=O)NC23CC4CC(CC(C4)C2)C3)c(C)n1C1CCCCC1 | > 500
Cc1nc(C(=O)NC[C@H]2C[C@@H]3C[C@H](C2)C3(C)C)c(C)n1-c1ccccc1 | 200
CCc1nc(C(=O)NC23CC4CC(CC(C4)C2)C3)c(C)n1-c1ccccc1 | 2600
CCc1nc(C(=O)NC23CC4CC(CC(C4)C2)C3)cn1-c1ccccc1 | > 79
CSc1c(C(=O)NC23CC4CC(CC(C4)C2)C3)nc(C)n1-c1ccccc1 | > 1000
Cc1nc(C(=O)NC23CC4CC(CC(C4)C2)C3)c(C)n1-c1ccccc1 | 1810
CCCCc1c(C(=O)NC23CC4CC(CC(C4)C2)C3)nc(C)n1-c1ccccc1 | > 102
Cc1nc(C(=O)NC23CC4CC(CC(C4)C2)C3)c(Br)n1-c1ccccc1 | > 1190
Cc1nc(C(=O)NC2C3CC4CC(C3)CC2C4)c(C)n1-c1ccccc1 (stereo not drawn) | 218
Cc1c(C(=O)NC[C@H]2C[C@@H]3C[C@H](C2)C3(C)C)ncn1-c1ccccc1 | > 57
Cc1nc(C(=O)NC2C3CC4CC(C3)C2C4)c(C)n1-c1ccccc1 (stereo not drawn) | 561
C[C@H](NS(C)(=O)=O)c1ccc(S(=O)(=O)c2ccc(Cl)cc2S(=O)(=O)c2ccccc2F)cc1 | 4420

The compounds below were run against T1, Cannabinoid receptor 2 (assay: Inverse agonist activity at human CB2 receptor assessed as inhibition of forskolin-stimulated cAMP accumulation after 4 hrs). Conditions: not given.
Format: functional
Summary of the method: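 Functional human CB2 cAMP accumulation assay with the incubation extended to 4 h. Inverse agonism read out as pEC50. Values are the mean of at least three independent experiments.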

Structure (SMILES) | EC50
CCc1c(C(=O)NC23CC4CC(CC(C4)C2)C3)nc(C)n1-c1ccccc1 | 0.251 nM
CCc1nc(C(=O)NC23CC4CC(CC(C4)C2)C3)cn1-c1ccccc1 | 6.31 nM
Cc1nc(C(=O)NC23CC4CC(CC(C4)C2)C3)c(C)n1-c1ccccc1 | 0.794 nM
C[C@H](NS(C)(=O)=O)c1ccc(S(=O)(=O)c2ccc(Cl)cc2S(=O)(=O)c2ccccc2F)cc1 | 5.01 nM

Each compound was assayed against T1, Cannabinoid receptor 2 (assay: Antagonist activity at human CB2 receptor assessed as inhibition of forskolin-stimulated cAMP accumulation in presence of JWH133). Conditions: read-out: pA2 (converted).
Format: functional
Summary of the method: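 Human CB2 cAMP accumulation assay measuring dose-dependent antagonism of the CB2-selective agonist JWH133, expressed as pA2 ± error. Incubation was 20 min, or 4 h for some compounds. Based on at least three independent experiments.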

Structure (SMILES) | Kb
O=C(NC12CC3CC(CC(C3)C1)C2)c1nc(Cl)n(-c2ccccc2)c1Cl | 7.94 nM
CCc1c(C(=O)NC23CC4CC(CC(C4)C2)C3)nc(C)n1-c1ccccc1 | 1 nM
CCc1nc(C(=O)NC23CC4CC(CC(C4)C2)C3)c(C)n1-c1ccccc1 | 5.01 nM
Cc1nc(C(=O)NC23CC4CC(CC(C4)C2)C3)c(C)n1-c1ccccc1 | 1.58 nM
C[C@H](NS(C)(=O)=O)c1ccc(S(=O)(=O)c2ccc(Cl)cc2S(=O)(=O)c2ccccc2F)cc1 | 1 nM

These compounds were tested against T1, Cannabinoid receptor 2 (assay: Inverse agonist activity at human CB2 receptor assessed as stimulation of cAMP accumulation after 20 mins). Conditions: not given.

Structure (SMILES) | EC50
Cc1nc(C(=O)NCc2ccccc2C(F)(F)F)c(C)n1-c1ccccc1 | 0.2 nM
O=C(NC12CC3CC(CC(C3)C1)C2)c1nc(Cl)n(-c2ccccc2)c1Cl | 79.4 nM
CCc1c(C(=O)NC23CC4CC(CC(C4)C2)C3)nc(C)n1-c1ccccc1 | 20 nM
Cc1nc(C(=O)NC23CC4CC(CC(C4)C2)C3)c(Cl)n1-c1ccccc1 | 63.1 nM
Cc1nc(C(=O)NC23CC4CC(CC(C4)C2)C3)c(C)n1C1CCCCC1 | 126 nM
Cc1nc(C(=O)NC[C@H]2C[C@@H]3C[C@H](C2)C3(C)C)c(C)n1-c1ccccc1 | 31.6 nM
CCc1nc(C(=O)NC23CC4CC(CC(C4)C2)C3)c(C)n1-c1ccccc1 | 1.58 nM
CCc1nc(C(=O)NC23CC4CC(CC(C4)C2)C3)cn1-c1ccccc1 | 12.6 nM
CSc1c(C(=O)NC23CC4CC(CC(C4)C2)C3)nc(C)n1-c1ccccc1 | 6.31 nM
Cc1nc(C(=O)NC23CC4CC(CC(C4)C2)C3)c(C)n1-c1ccccc1 | 0.794 nM
CCCCc1c(C(=O)NC23CC4CC(CC(C4)C2)C3)nc(C)n1-c1ccccc1 | 5.01 nM
Cc1nc(C(=O)NC2C3CC4CC(C3)CC2C4)c(C)n1-c1ccccc1 (stereo not drawn) | 6.31 nM
Cc1c(C(=O)NC[C@H]2C[C@@H]3C[C@H](C2)C3(C)C)ncn1-c1ccccc1 | 158 nM
Cc1nc(C(=O)NC2C3CC4CC(C3)C2C4)c(C)n1-c1ccccc1 (stereo not drawn) | 7.94 nM
C[C@H](NS(C)(=O)=O)c1ccc(S(=O)(=O)c2ccc(Cl)cc2S(=O)(=O)c2ccccc2F)cc1 | 7.94 nM
